# DNMT1 block: DNMT1 (human) enzyme inhibition | AID 588458 | DNMT1 molecular beacon, Hinp1I cleavage, fluorescence | inhibition (reported as % activation of signal), % at 10 µM | 360,000 tested, 0.83% active | P26358; in the data active means inhibition above about 50%
# Scp-1 inhibitor: Scp-1 (human) phosphatase inhibition; Q9GZU7; Recombinant Scp1, phosphopeptide, malachite green phosphate absorbance; inhibition, % at 20 µM; 340,000 tested, 0.88% active;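 active means inhibition above about 50% at 20 µM, limit read from the data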;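 further: plate controls were DMSO wells with enzyme for no effect and wells lacking enzyme for full effect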
# Target sequence (Q9GZU7 76-261 limits assumed): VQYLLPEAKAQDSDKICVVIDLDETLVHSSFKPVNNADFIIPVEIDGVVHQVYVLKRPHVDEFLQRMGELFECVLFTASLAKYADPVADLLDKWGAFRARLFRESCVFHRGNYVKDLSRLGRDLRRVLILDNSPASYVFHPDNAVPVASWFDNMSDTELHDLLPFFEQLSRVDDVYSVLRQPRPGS
#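 System: truncated SCP-1 phosphatase (76-261aa); medium: Tris acetate buffer pH 5.5 with MgCl2 and Tween-20; incubation: 45 min room-temperature reaction, 5 min colour, 30 min stabiliser; compound: single 20 µM dose, 1% DMSO; reagent: Phosphorylated 17-residue peptide substrate; read-out: % inhibition at 20 µM; technique: colorimetric free-phosphate detection, absorbance 630 nm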
# STEP inh: STEP (human) phosphatase inhibition | P54829 | recombinant STEP, OMFP fluorogenic substrate, fluorescence | inhibition, % at 20 µM | 360,000 tested, 0.25% active;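 active means inhibition at 20 µM, scaled per plate between control wells, above about 37%, limit read from the data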;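 further: 0% = DMSO with enzyme and substrate and 100% = substrate only without enzyme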
#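 Also added – OMFP at 25 µM · Test system – STEP tyrosine phosphatase · Technique – FITC-channel fluorescence of OMFP product · Schedule – 20 min at room temperature, dark · Evaluation – control-normalized % inhibition with plate pattern correction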
# LMPTP inh: LMPTP (human) inhibition. P24666. inhibition, % at 20 µM. AID 651560. recombinant LMPTP-A, OMFP fluorogenic substrate, fluorescence intensity. 360,000 tested, 0.22% active;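 active means compounds that cut the enzyme signal by at least half of the control window in the single-dose screen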;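 further: plate controls were DMSO wells with enzyme plus substrate for no effect and substrate without enzyme for full effect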
# Target sequence (P24666 whole entry, looked up): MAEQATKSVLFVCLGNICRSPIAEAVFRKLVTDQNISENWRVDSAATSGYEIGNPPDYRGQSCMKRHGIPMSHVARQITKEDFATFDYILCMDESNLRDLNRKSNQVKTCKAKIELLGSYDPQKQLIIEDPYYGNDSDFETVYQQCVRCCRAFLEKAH
#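 Test system: LMPTP-A, protein tyrosine phosphatase of low molecular weight; Input: 0.625 nM enzyme; Incubation: 50 min dark incubation at room temperature; Signal: endpoint fluorescence intensity from OMFP dephosphorylation; Read-out basis: % inhibition versus control wells.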
# SUMO1 PPI mod: alters human SUMO1 binding to SIM partners | P63165 | SUMO1 binding to a labelled peptide, TR-FRET, 1 h | inhibition, % at 20 µM | 360,000 tested, 0.33% active | AID 602429; in the data active means inhibition above about 37%
# Target sequence (P63165 whole entry, looked up): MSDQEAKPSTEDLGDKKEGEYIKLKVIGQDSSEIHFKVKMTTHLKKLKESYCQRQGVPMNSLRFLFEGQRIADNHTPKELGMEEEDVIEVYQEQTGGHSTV
# An asterisk follows results filed as active; i = inactive; . = no result shown; + = active, no number; ! = not confirmed by another sample. Hits are enriched below; roughly 1.8% of the tested compounds scored in any of these assays.
SMILES,DNMT1 block,Scp-1 inhibitor,STEP inh,LMPTP inh,SUMO1 PPI mod
O=C(CSc1n[nH]c(=O)[nH]c1=O)Nc1cccc(S(=O)(=O)N2CCOCC2)c1,-5,3,1,-2,1
O=C(COC(=O)CCN=C1NS(=O)(=O)c2ccccc21)NC1CCCCCCC1,1,-12,0,0,0
COc1cc(/C=C2/C(=O)NN(c3ccc(Cl)c(Cl)c3)C2=O)cc([N+](=O)[O-])c1O,10,92*,9,6,9
O=C(Nc1ccc(F)cc1)c1sc2cc(C(F)(F)F)cnc2c1-c1cccs1,-1,-2,6,4,10
Cc1nc(NC(=O)c2ccccc2)sc1-c1csc(Nc2ccc(C(=O)O)cc2)n1,-6,80*,1,43,92*
O/C=c1\ccc2cccc3nc(C(F)(F)F)nc1c23,50*,12,1,33,-13
COc1ccc(CCNC(=O)Oc2ccccc2)cc1OC,-1,-4,0,0,6
CCOc1ccccc1CNC(=O)C1CCCN(c2nnc(C)c3c(C)n(-c4ccccc4)nc23)C1 (configuration not stated),2,6,-2,6,47*
O=C(c1ccco1)N(CCC(c1ccccc1)c1ccco1)Cc1ccco1 (configuration not stated),100*,74*,9,3,14
NS(=O)(=O)c1ccc(N=C2C(=O)Nc3ccccc32)cc1,-1,-3,-2,-1,-29
Cc1ccc(NC(=O)CSC2=C(C#N)C(c3ccco3)C3=C(CCCC3=O)N2)cc1 (configuration not stated),-4,-11,-4,2,-9
NC(=O)c1nsc(C(=O)N(CC(=O)NCc2ccco2)c2ccccc2F)c1N,2,-3,0,-1,50*
CC1CCN(Cc2nc(-c3ccccc3)no2)CC1,-2,-11,-4,-1,50*
O=C(Nc1ccccc1Cl)c1cnccn1,1,-4,4,-1,-4
COc1ccccc1-c1cc(C(=O)N2CCOCC2)no1,1,-8,0,0,-1
CCCCCCCCN1C(=O)[C@H](CC(=O)NCCC(C)C)C[C@@]2(C(=O)OCC)CCC=C12,.,.,.,1,7
CCCCCCc1cc2cc(-c3nnc(-c4ccccc4O)o3)c(=O)oc2cc1O,87*,-8,-1,1,8
Cc1cccc(NC(=O)CNC(=O)Cn2ncc(Cl)c(Cl)c2=O)c1C,83*,93*,8,12,11
Cc1cccc(C)c1NC(=O)CSc1nnc(-c2ccco2)c(-c2ccco2)n1,116*,77*,39*,57*,51*
O=C(Nc1ccc(F)cc1)C(c1ccnc2ccccc12)N1CCN(C(=O)c2ccco2)CC1 (configuration not stated),.,.,.,-1,-3
O=S(=O)(c1ccc2ccccc2c1)N1CCOCC1,-2,-4,2,0,5
CC(=O)c1ccc(NC(=O)c2ccc(N3C(=O)c4cccnc4C3=O)cc2)cc1,-5,7,2,3,41*
COc1ccc2[nH]c(O)c(N=NC(=O)c3ccc(NS(=O)(=O)c4cccs4)cc3)c2c1,23,24,3,5,10
O=C(CN1C(=O)/C(=C/c2ccccc2F)SC1=S)NC1C=CS(=O)(=O)C1 (configuration not stated),54*,17,14,27,-1
OC1CCN(Cc2nc(Cc3ccccc3Cl)no2)CC1,0,-7,-2,-1,45*
SMILES,DNMT1 block,Scp-1 inhibitor,STEP inh,LMPTP inh,SUMO1 PPI mod
Cc1cccc(NC(=O)CNC(=O)CN2C(=O)NC3(CCCCC3C)C2=O)c1C (configuration not stated),4,-2,-1,-1,2
NC(=S)Cc1nc(-c2ccccc2)cs1,50*,4,4,0,-2
CCOc1ccccc1CNc1ccc(O)cc1,17,-4,4,11,69*
COC(=O)c1ccc(Nc2cc(C)nc(-c3ccccc3O)n2)cc1,3,4,-4,3,59*
O=C(O)CCCN1C(=O)/C(=C/c2ccc(-c3nc4ccccc4s3)o2)SC1=S,104*,59*,62*,9,34
COc1ccccc1CNc1nc(-c2cc(C)n(C)c2C)cs1,76*,3,-2,11,-1
Cc1ccccc1Nc1cc(C)c2c(O)cccc2n1,0,-16,-1,67*,0
c1ccc2nc(N3CCCC3)c(N3CCCC3)nc2c1,-3,-9,2,2,-6
CCCCCC(=O)Nc1ccc(S(=O)(=O)NC2=NCCCCC2)cc1,5,-7,-2,-2,2
O=C(NN1C(=O)CSC1=S)c1cccnc1,-3,-4,4,0,60*
O=C1CC(N2CCC(c3nc4ccccc4o3)CC2)C(=O)N1Cc1cccs1 (configuration not stated),-3,-4,-2,3,57*
c1ccc2c(N3CCCCC3)nc(N3CCCCC3)nc2c1,3,0,2,1,-4
CC[C@@]1(O)C(=O)OCc2c1cc1n(c2=O)Cc2cc3c(N)cccc3nc2-1,15,57*,5,2,-17
NCCCC(=O)O,2,-6,-4,-1,1
N#Cc1c(-c2ccco2)cc(-c2ccccc2)[nH]c1=O,42,9,2,8,18
N=C1/C(=C\c2ccc(-c3cccc(Cl)c3)o2)C(=O)N=C2SC=C(c3ccccc3)N12,61*,-6,6,8,19
Cc1cc(C(=O)COC(=O)c2n[nH]c(=O)c3ccccc23)c(C)n1C(C)C,7,3,-2,-2,-7
O=C(O)c1cc(-c2ccco2)nc2ccc(Br)cc12,106*!,80*!,66*!,26,57*!
O=C1CCN2C=Nc3cccc4ccc1c2c34,76*,-10,-68,-5,2
CCCCOc1ccc(C(=O)NCC(=O)N(C)Cc2nc3ccccc3c(=O)[nH]2)cc1,19,-6,0,-2,-3
Cc1nc(N)nc(N)c1CCCc1ccc(Cl)c(Cl)c1,3,-7,0,64*,-3
COC(=O)N/N=C/c1cc(N=Nc2ccccc2)ccc1O,1,-15,-1,3,-5
CCc1ccc2nc3nc(C)cc(C)c3c(N)c2c1,18,-2,-3,12,5
O=C(CCN1C(=O)/C(=C/c2ccc(F)cc2)SC1=S)NC1C=CS(=O)(=O)C1 (configuration not stated),6,-7,-1,5,-26
COCCn1c(C)cc(C(=O)CN2C(=O)C(=O)N(CCC3=CCCCC3)C2=O)c1C,-4,.,-3,2,-6
O=C(NN1C(=O)/C(=C/C=C/c2ccccc2)SC1=S)c1ccncc1,1,-1,0,4,53*
